Experimental data from ChEMBL document CHEMBL3526127, “Absorption, elimination, and metabolism of CS-1036, a novel α-amylase inhibitor in rats and monkeys, and the relationship between gastrointestinal distribution and suppression of glucose absorption” (Drug Metab Dispos, 2013).

How the values were obtained:
[1] = Half life in F344 rat at 10 mg/kg, po administered as single dose by LC-MS/MS method; format: ADME, organism-based; set-up: dose 10 mg/kg, route oral; conditions: in vivo
[2] = AUClast in F344 rat at 0.3 mg/kg, iv administered as single dose by LC-MS/MS method; format: ADME, organism-based; set-up: time 0 - last, dose 0.3 mg/kg, route intravenous; conditions: plasma
Summary of the method: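 Fasted male F344 rats (146–185 g) or male cynomolgus monkeys (3.48–4.29 kg), n = 4 per dose, given single iv or oral dose of 0.3, 1.0, 3.0 or 10.0 mg/kg; monkeys dosed with 2-week washouts. Blood sampled to 48 h; plasma stored frozen. LC-MS/MS with deuterated internal standard. Noncompartmental analysis: AUClast by trapezoidal rule; AUC0–inf = AUClast + Ctz/terminal rate constant; mean ± S.D.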

[3] = Volume of distribution at steady state in F344 rat at 3 mg/kg, iv administered as single dose by LC-MS/MS method; format: ADME, organism-based; set-up: dose 3 mg/kg, route intravenous; conditions: in vivo, read-out: Vdss
Summary of the method: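 Male F344 rats (146–185 g) and male cynomolgus monkeys (3.48–4.29 kg), n = 4 each, fasted overnight, received single iv or oral doses of 0.3, 1.0, 3.0 or 10.0 mg/kg. Monkeys had 2-week washouts between doses. Plasma was sampled to 48 h and assayed by LC-MS/MS with deuterated internal standard. Noncompartmental analysis: tmax observed; t1/2 by regression on ≥3 terminal log points; Vss = dose·AUMC/(AUC0–inf)²; Foral = oral/iv AUC0–inf at the same dose.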

[4] = Drug excretion in cynomolgus monkey urine at 3 mg/kg, po administered as single dose after 0 to 48 hrs by scintillation counting method; format: ADME, organism-based, Macaca fascicularis; set-up: dose 3 mg/kg, route oral; conditions: in vivo
[5] = Drug metabolism in anaerobic culture broth of monkey feces assessed as 1,4-dideoxy-1,4-imino-D-arabinitol formation at 63.5 uCi/ml after 24 hrs at 35 degC by LC-MS/MS method; conditions: cynomolgus monkey
[6] = Drug distribution in F344 rat cecum at 1 mg/kg, po administered as single dose after 4 hrs by scintillation counting method; format: ADME, organism-based, Caecum; set-up: dose 1 mg/kg, route oral; conditions: in vivo
Summary of the method: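 [14C]-labelled drug (1 mg/kg, 42.4 µCi/kg) was given orally to fasted F344 rats (148–168 g, n = 3). Contents of stomach, duodenum+jejunum, ileum and cecum were washed out with water at 0.5–8 h, homogenized, solubilized and counted by liquid scintillation. Results are % of dose, mean ± S.D.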

half-life [1] | AUC(0-t) [2] | Vd [3] | Drug excretion [4] | Drug metabolism [5] | Drug uptake [6] | Structure (SMILES)
18.3 h | 1860 ng·h/mL | 0.219 L/kg |  |  |  | C[C@H]1O[C@@H](O[C@H]2[C@H](O)[C@@H](O)[C@@H](O[C@H]3[C@H](O)CN[C@@H]3CO)O[C@@H]2CO)[C@H](O)[C@@H](O)[C@@H]1O
 |  |  | 4.54% | metabolite_detected | 49.4% | C[C@H]1O[C@@H](O[C@H]2[C@H](O)[C@@H](O)[C@@H](O[14C@H]3[14C@H](O)[14CH2]N[14C@@H]3[14CH2]O)O[C@@H]2CO)[C@H](O)[C@@H](O)[C@@H]1O
